Laboratory results: ChEMBL document CHEMBL1135709, “2,6-Di(omega-aminoalkyl)-2,5,6,7-tetrahydropyrazolo[3,4,5-mn]pyrimido[5,6,1-de]acridine-5,7-diones: novel, potent, cytotoxic, and DNA-binding agents” (J Med Chem, 2002)

Assays:
786-0 [1] = assay: Percent growth of NCI cell line, renal: 786-0 exposed for 48 hr at 10e-4 concentration; assay type: functional, Homo sapiens
How it was run: (§1)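 NCI panel cell lines exposed 48 h to 10^-8, 10^-6 and 10^-4 M drug; read-out is percent growth at each concentration.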

786-0 [2] = assay: Percent growth of NCI cell line, renal: 786-0 exposed for 48 hr at 10e-6 concentration; assay type: functional, Homo sapiens; how it was run: as §1
786-0 [3] = assay: Percent growth of NCI cell line, renal: 786-0 exposed for 48 hr at 10e-8 concentration; assay type: functional, Homo sapiens; how it was run: as §1
Calf thymus DNA = assay: CT-DNA binding required to produce a 50% drop in fluorescence of DNA-bound ethidium.; assay type: nucleic-acid assay; details: Bos taurus
How it was run: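 Ethidium displacement from calf thymus DNA in 10 mM Na2HPO4, 10 mM NaH2PO4, 1 mM EDTA, pH 7.0, containing 1.26 μM ethidium bromide and 1 μM CT-DNA. Drug added serially from ~5 mM DMSO stock; 20 °C; fluorescence excitation 546 nm, emission 595 nm. C50 = drug concentration lowering DNA-bound ethidium fluorescence by 50%, mean of three determinations.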

DU-145 [4] = assay: Percent growth of NCI cell line, prostate: DU-145 exposed for 48 hr at 10e-6 concentration; assay type: functional, Homo sapiens; how it was run: as §1
DU-145 [5] = assay: Percent growth of NCI cell line, prostate: DU-145 exposed for 48 hr at 10e-8 concentration; assay type: functional, Homo sapiens; how it was run: as §1
HCT-15 [6] = assay: Percent growth of NCI cell line, colon: HCT-15 exposed for 48 hr at 10e-4 concentration; assay type: functional, Homo sapiens; how it was run: as §1
HCT-15 [7] = assay: Percent growth of NCI cell line, colon: HCT-15 exposed for 48 hr at 10e-6 concentration; assay type: functional, Homo sapiens; how it was run: as §1
HCT-15 [8] = assay: Percent growth of NCI cell line, colon: HCT-15 exposed for 48 hr at 10e-8 concentration; assay type: functional, Homo sapiens; how it was run: as §1
HT-29 = assay: In vitro cytotoxic potency against HT-29 (human colon adenocarcinoma) cell line.; assay type: functional, cell-based
LoVo [9] = assay: Cytotoxicity activity on LoVo/Dx human adenocarcinoma cell line after 144 hr of drug exposure; assay type: functional, cell-based
How it was run: (§2)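 LoVo (sensitive) and LoVo/Dx (resistant) human colon adenocarcinoma cells seeded at 2.5 × 10^5 cells/mL medium; drug solutions added to culture.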

LoVo [10] = assay: Cytotoxicity activity on LoVo/Dx human adenocarcinoma cell line after 1 hr of drug exposure; assay type: functional, cell-based
How it was run: (§3)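 LoVo (sensitive) and LoVo/Dx (resistant) human colon adenocarcinoma cells seeded at 2.5 × 10^5 cells/mL medium; drug solutions added to culture. IC50 = drug concentration inhibiting cell growth by 50%, assays in triplicate.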

[11] = Percent growth of NCI cell line, melanoma: LOX IMVI exposed for 48 hr at 10e-4 concentration; assay type: functional, Homo sapiens; how it was run: as §1
[12] = Percent growth of NCI cell line, melanoma: LOX IMVI exposed for 48 hr at 10e-6 concentration; assay type: functional, Homo sapiens; how it was run: as §1
LOX IMVI = assay: Percent growth of NCI cell line, melanoma: LOX IMVI exposed for 48 hr at 10e-8 concentration; assay type: functional, Homo sapiens; how it was run: as §1
MCF7 [13] = assay: Percent growth of NCI cell line, breast: MCF-7 exposed for 48 hr at 10e-4 concentration; assay type: functional, Homo sapiens; how it was run: as §1
MCF7 [14] = assay: Percent growth of NCI cell line, breast: MCF-7 exposed for 48 hr at 10e-6 concentration; assay type: functional, Homo sapiens; how it was run: as §1
MCF7 [15] = assay: Percent growth of NCI cell line, breast: MCF-7 exposed for 48 hr at 10e-8 concentration; assay type: functional, Homo sapiens; how it was run: as §1
LoVo [16] = assay: Cytotoxicity activity on LoVo human adenocarcinoma cell line after 144 hr of drug exposure; assay type: functional, cell-based; how it was run: as §2
LoVo [17] = assay: Cytotoxicity activity on LoVo human adenocarcinoma cell line after 1 hr of drug exposure; assay type: functional, cell-based; how it was run: as §3
NCI-H460 [18] = assay: Percent growth of NCI cell line, lung-nsc: NCI-H460 exposed for 48 hr at 10e-4 concentration; assay type: functional, Homo sapiens; how it was run: as §1
NCI-H460 [19] = assay: Percent growth of NCI cell line, lung-nsc: NCI-H460 exposed for 48 hr at 10e-6 concentration; assay type: functional, Homo sapiens; how it was run: as §1
NCI-H460 [20] = assay: Percent growth of NCI cell line, lung-nsc: NCI-H460 exposed for 48 hr at 10e-8 concentration; assay type: functional, Homo sapiens; how it was run: as §1
OVCAR-4 [21] = assay: Percent growth of NCI cell line, ovarian: OVCAR-4 exposed for 48 hr at 10e-4 concentration; assay type: functional, Homo sapiens; how it was run: as §1
OVCAR-4 [22] = assay: Percent growth of NCI cell line, ovarian: OVCAR-4 exposed for 48 hr at 10e-6 concentration; assay type: functional, Homo sapiens; how it was run: as §1
OVCAR-4 [23] = assay: Percent growth of NCI cell line, ovarian: OVCAR-4 exposed for 48 hr at 10e-8 concentration; assay type: functional, Homo sapiens; how it was run: as §1
SNB-19 [24] = assay: Percent growth of NCI cell line, CNS: SNB-19 exposed for 48 hr at 10e-4 concentration; assay type: functional, Homo sapiens; how it was run: as §1
SNB-19 [25] = assay: Percent growth of NCI cell line, CNS: SNB-19 exposed for 48 hr at 10e-6 concentration; assay type: functional, Homo sapiens; how it was run: as §1
[26] = Percent growth of NCI cell line, leucemia K562 exposed for 48 hr at 10e-4 concentration; assay type: functional, Homo sapiens; how it was run: as §1
[27] = Percent growth of NCI cell line, leucemia K562 exposed for 48 hr at 10e-6 concentration; assay type: functional, Homo sapiens; how it was run: as §1
[28] = Percent growth of NCI cell line, leucemia K562 exposed for 48 hr at 10e-8 concentration; assay type: functional, Homo sapiens; how it was run: as §1
SNB-19 [29] = assay: Percent growth of NCI cell line, CNS: SNB-19 exposed for 48 hr at 10e-8 concentration; assay type: functional, Homo sapiens; how it was run: as §1
DU-145 [30] = assay: Percent growth of NCI cell line, prostate: DU-145 exposed for 48 hr at 10e-4 concentration; assay type: functional, Homo sapiens; how it was run: as §1

Compound `CN(C)CCn1c(=O)c2ccc3c4c(nn3CCN(C)C)c3cc(N)ccc3n(c1=O)c24` has a Growth (786-0 [1]) of -95%, a Growth (786-0 [2]) of -44% and a Growth (786-0 [3]) of 23%. The C50 (Calf thymus DNA) was 0.0009 µM, the Growth (DU-145 [4]) was -11% and the Growth (DU-145 [5]) was 59%. The Growth (HCT-15 [6]) was -75%, the Growth (HCT-15 [7]) was -25% and the Growth (HCT-15 [8]) was 54%. The IC50 (HT-29) was 3.7 nM, the IC50 (LoVo [9]) was 16 nM and the IC50 (LoVo [10]) was 550 nM. For the same compound, the Growth [11] was -50%, the Growth [12] was -28% and the Growth (LOX IMVI) was 47%. The Growth (MCF7 [13]) was -65%, the Growth (MCF7 [14]) was -6% and the Growth (MCF7 [15]) was 62%. It also gave an IC50 (LoVo [16]) of 0.52 nM, an IC50 (LoVo [17]) of 130 nM and a Growth (NCI-H460 [18]) of -64%. The Growth (NCI-H460 [19]) was -28%, the Growth (NCI-H460 [20]) was 16% and the Growth (OVCAR-4 [21]) was -51%. It also gave a Growth (OVCAR-4 [22]) of -47%, a Growth (OVCAR-4 [23]) of 55% and a Growth (SNB-19 [24]) of -69%. The Growth (SNB-19 [25]) was -14%, the Growth [26] was -15% and the Growth [27] was 7%. It also gave a Growth [28] of 45%, a Growth (SNB-19 [29]) of 43% and a Growth (DU-145 [30]) of -67%.
